Values joined by “and” are separate entries in the source; they are usually repeats but may differ in a detail not shown here. Identical values can stand only once. “Also recorded” adds a separate entry of the source. Like-named read-outs stand apart in the source and are kept apart here. Each block holds one compound with its values, some of them ahead of it.
Legend:
[1] = target: P2Y1 receptors on mouse platelets (Mus musculus, UniProt P49650); assay: [125I]MRS2500 binding assay with intact washed mouse platelets
Method in brief: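 Mouse washed platelets were prepared by differential centrifugation in Tyrode's buffer, pH 7.3, with 0.35% human serum albumin and apyrase (0.02 U/ml), held at 150,000 platelets/μl at 37°C. Platelet suspension (400 μl in 0.5 ml) was incubated 5 min with [125I]MRS2500 at 20°C or 37°C, with or without competitors. Samples were filtered on GF/C, washed five times with ice-cold buffer, and gamma-counted. Nonspecific binding was defined with 10 μM MRS2179.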

[2] = system: platelets isolated from P2Y1(−/−) mice; assay: [125I]MRS2500 binding to platelets isolated from P2Y1; parameters: species or system mouse
[3] = target: P2Y1 receptors on human platelets (Homo sapiens, UniProt P47900); assay: [125I]MRS2500 binding assay with intact washed human platelets; conditions: for effect on [125I]MRS2500 binding: competing drug up to 100 μM
human P2Y1 receptor = human P2Y1 receptor (Homo sapiens, UniProt P47900); type: binding; conditions: for Ki: read-out: Ki, inhibition of [125I]MRS2500 binding, competition curves
P2Y1 receptor = conditions: read-out: Kd for the P2Y1 receptor; cited from earlier work
[4] = system: membranes from wild-type insect cells (empty vector-infected Sf9); assay: [125I]MRS2500 binding to membranes from empty vector-infected; conditions: wide range of membrane concentrations; nonspecific defined with 30 μM 2MeSADP
[5] = wild-type mouse platelets, 10 μM competitor
[6] = P2Y1 receptor-expressing Sf9 membranes
[7] = read-out: Ki, inhibition of [125I]MRS2500 binding, human platelets, competition
[8] = approximately 0.3 nM [125I]MRS2500, 300 ng membranes, data not shown
[9] = human platelets, 37°C, data not shown

Sequence of human P2Y1 receptor (P47900 whole entry): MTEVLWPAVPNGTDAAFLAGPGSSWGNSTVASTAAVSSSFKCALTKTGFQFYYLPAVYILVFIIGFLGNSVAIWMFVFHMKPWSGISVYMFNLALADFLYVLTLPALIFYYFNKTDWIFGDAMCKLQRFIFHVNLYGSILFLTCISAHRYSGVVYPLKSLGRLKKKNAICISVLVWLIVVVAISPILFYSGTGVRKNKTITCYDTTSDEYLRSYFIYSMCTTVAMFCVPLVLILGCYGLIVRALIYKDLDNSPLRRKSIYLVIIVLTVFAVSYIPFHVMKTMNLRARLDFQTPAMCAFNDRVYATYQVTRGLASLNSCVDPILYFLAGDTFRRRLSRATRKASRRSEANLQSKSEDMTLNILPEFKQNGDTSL
Sequence of P2Y1 receptors on human platelets (P47900 whole entry): as above
Sequence of P2Y1 receptors on mouse platelets (P49650 whole entry): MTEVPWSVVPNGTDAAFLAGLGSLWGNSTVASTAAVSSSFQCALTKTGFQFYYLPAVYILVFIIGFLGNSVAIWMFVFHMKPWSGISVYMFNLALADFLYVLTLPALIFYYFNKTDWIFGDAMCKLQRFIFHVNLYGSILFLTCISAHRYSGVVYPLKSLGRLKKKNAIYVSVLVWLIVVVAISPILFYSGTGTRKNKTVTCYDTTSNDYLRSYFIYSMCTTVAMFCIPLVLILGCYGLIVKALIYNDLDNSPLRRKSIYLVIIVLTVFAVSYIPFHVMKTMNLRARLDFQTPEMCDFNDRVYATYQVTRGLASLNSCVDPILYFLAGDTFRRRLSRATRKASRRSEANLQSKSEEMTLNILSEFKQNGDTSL

- effect on [125I]MRS2500 binding [1, 5]: inhibited
SMILES: CSc1nc(N)c2ncn([C@@H]3O[C@H](COP(=O)(O)OP(=O)(O)O)[C@@H](O)[C@H]3O)c2n1 [2MeSADP, 2-methylthio-adenosine 5′-diphosphate, reference compound]
- effect on residual [125I]MRS2500 binding ([2]; high concentration of competitor): not inhibited

- effect on [125I]MRS2500 binding ([3]; human platelets): Little effect
SMILES: Nc1ncnc2c1ncn2[C@@H]1O[C@H](COP(=O)(O)CP(=O)(O)OP(=O)(O)O)[C@@H](O)[C@H]1O [!!MeATP, reference compound]

SMILES: Nc1ncnc2c1ncn2[C@@H]1O[C@H](COP(=O)(O)OP(O)(O)=S)[C@@H](O)[C@H]1O [ADP!S, reference compound]
- Ki (human P2Y1 receptor; [6]): 1750 ± 750 nM

- Ki (human P2Y1 receptor; [6]): 625 ± 37 nM
- Ki [3, 7]: 15400 ± 9000 nM
- effect on [125I]MRS2500 binding ([1]; wild-type mouse platelets, 100 μM competitor): inhibited
SMILES: Nc1ncnc2c1ncn2[C@@H]1O[C@H](COP(=O)(O)OP(=O)(O)O)[C@@H](O)[C@H]1O [ADP, reference compound]

- effect on [125I]MRS2500 binding ([3]; human platelets): Little effect
- effect on [125I]MRS2500 binding [1, 5]: no effect
SMILES: CSCCNc1nc(SCCC(F)(F)F)nc2c1ncn2[C@@H]1O[C@H](COP(=O)(O)OP(=O)(O)C(Cl)(Cl)P(=O)(O)O)[C@@H](O)[C@H]1O [ARC-69931MX, [dichloro-[[[(2R,3S,4R,5R)-3,4-dihydroxy-5-[6-(2-methylsulfanylethylamino)-2-(3,3,3-trifluoropropylsulfanyl)purin-9-yl]oxolan-2-yl]methoxy-hydroxyphosphoryl]oxy-hydroxyphosphoryl]methyl]phosphonic acid, reference compound]

SMILES: CNc1ncnc2c1ncn2[C@H]1C[C@H](OP(=O)(O)O)[C@@H](COP(=O)(O)O)O1 [MRS2179]
- Ki [3]: 72.5 ± 17 nM
- effect on [125I]MRS2500 binding [1, 5]: inhibited
- Kd (P2Y1 receptor): ~100 nM

SMILES: CNc1nc(Cl)nc2c1ncn2[C@H]1C[C@H](OP(=O)(O)O)[C@]2(COP(=O)(O)O)C[C@H]12 [MRS2279, 2-chloro-N^6-methyl-(N)-methanocarba-2′-deoxyadenosine-3′,5′-bisphosphate]
- Kd (P2Y1 receptor): ~10 nM

- effect on [125I]MRS2500 binding [1, 5]: inhibited
SMILES: CSc1nc(N)c2ncn([C@H]3[C@H](O)[C@H](O)[C@@]4(COP(=O)(O)OP(=O)(O)O)C[C@H]34)c2n1 [MRS2365, (1′S,2′R,3′S,4′R,5′S)-4-[(6-amino-2-methylthio-9H-purin-9-yl)-1-diphosphoryloxymethyl]bicyclo[3.1.0]hexane-2,3-diol]

- Ki [3, 7]: 1.2 ± 0.15 nM
SMILES: CNc1nc(I)nc2c1ncn2[C@H]1C[C@H](OP(=O)(O)O)[C@]2(COP(=O)(O)O)C[C@H]12 [MRS2500, 2-iodo-N^6-methyl-(N)-methanocarba-2′-deoxyadenosine 3′,5′-bisphosphate]

- effect on [125I]MRS2500 binding (human P2Y1 receptor; concentrations up to 30 μM): no effect
SMILES: O=c1ccn([C@@H]2O[C@H](COP(=O)(O)OP(=O)(O)OP(=O)(O)O)[C@@H](O)[C@H]2O)c(=O)[nH]1 [UTP, reference compound]

- time steady-state binding was maintained (human P2Y1 receptor; [8]): at least 40 min
- time to steady state binding (human P2Y1 receptor; [8]): ≤ 20 min
- Kd (human P2Y1 receptor; read-out: Kd, saturation binding of [125I]MRS2500, P2Y1 receptor-expressing Sf9 membranes, 4°C, one-site binding): 1.1 ± 0.3 nM
- Bmax for P2Y1 receptor expression in Sf9 cells (human P2Y1 receptor; saturation binding of [125I]MRS2500): 13.3 ± 2.2 pmol/mg membrane protein
- Bmax (binding sites) ([3]; human platelets, 20°C, data not shown): 147 sites/platelet
- time binding was stable [3, 9]: at least 15 min
- time to apparent steady state binding [3, 9]: 60 to 90 s
- time to steady state binding ([3]; intact washed platelets (human or mouse), 20°C or 37°C): ≤ 5 min
- Kd ([3]; read-out: Kd, saturation binding of [125I]MRS2500, human platelets, 37°C): 0.61 nM
- Bmax ([1]; mouse platelets, 20°C, data not shown): 253 sites/platelet
- Kd ([1]; read-out: Kd, saturation binding of [125I]MRS2500, mouse platelets, 20°C, data not shown): 0.5 nM
SMILES: CNc1nc(I)nc2c1ncn2[C@H]1C[C@H](OP(=O)(O)O)[C@]2(COP(=O)(O)O)C[C@H]12 [[^125I]MRS2500, 2-iodo-N^6-methyl-(N)-methanocarba-2′-deoxyadenosine-3′,5′-bisphosphate]
- Bmax ([3]; human platelets, 37°C): 151 sites/platelet and 151 ± 1 sites/platelet
- Bmax ([1]; wild-type mouse platelets, 37°C): 229 sites/platelet and 229 ± 23 sites/platelet
- specific binding of radioligand [4]: did not specifically bind; also recorded: no specific binding
- specific binding of [125I]MRS2500 [2]: not observed
